The source made the active and inactive calls. The rule behind the calls is not given here.
Key:
[1] = molecular target: Histamine H2 receptor (Cavia porcellus) (UniProt P47747); assay: Histamine H2 receptor agonistic activity (as a measure of agonism) at the isolated right atrium of guinea pig, activity relative to histamine.; type: functional, tissue-based; details: Cardiac atrium
In short: (§1)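 Spontaneously beating isolated guinea pig right atrium with a positive chronotropic read-out. Cumulative concentration-response curves were run against histamine dihydrochloride as the standard. Incubation after each concentration was usually 25 min, adjusted until equilibrium. H2 selectivity was checked with cimetidine (10 µM and 1 µM) and metoprolol (1 µM). Potency relative to histamine = 1 was calculated from mean pD2 values.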

[2] = molecular target: Histamine H2 receptor (Cavia porcellus) (UniProt P47747); assay: Intrinsic activity (as a measure of agonism) on electrically stimulated papillary muscle of guinea pig; type: functional, tissue-based; details: Muscle tissue
In short: (§2)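 Isolated right-ventricular papillary muscle from guinea pig, electrically paced at 1 Hz with 1 ms pulses, in Krebs-Henseleit solution gassed with O2/CO2 95:5 at 32.5 °C. Compounds were tested as hydrohalide salts. Cumulative concentration-response curves of contractile force were run against histamine as the standard agonist. […] relative potency were taken from pD2, with histamine maximum = 1.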

[3] = molecular target: Histamine H2 receptor (Cavia porcellus) (UniProt P47747); assay: Potency relative to histamine calculated from mean pD2 value in guinea pig right atrium.; type: functional, tissue-based; details: Cardiac atrium; in short: as §1
[4] = molecular target: Histamine H2 receptor (Cavia porcellus) (UniProt P47747); assay: Histamine H2 receptor agonism relative to histamine on isolated guinea pig right atrium; type: functional, tissue-based; details: Cardiac atrium; in short: as §1
[5] = molecular target: Histamine H2 receptor (Cavia porcellus) (UniProt P47747); assay: Agonistic activity relative to histamine on electrically stimulated papillary muscle of guinea pig; type: functional, tissue-based; details: Muscle tissue; in short: as §2
Histamine H1 receptor [6] = molecular target: T1, Histamine H1 receptor (Cavia porcellus, UniProt P31389); assay: Antagonist activity at histamine H1 receptor against histamine in isolated ileum of guinea pig.; type: functional, tissue-based; details: read-out: pA2 (converted)
In short: (§3)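 Isolated guinea pig ileum contracted by histamine, with histamine dihydrochloride as the standard agonist in cumulative dose-response curves. pA2 was derived. For compounds that depressed the histamine maximum at 10 µM, -log KB was taken at 3 µM antagonist from log(DR-1) = log[ant.] - log KB.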

Cavia porcellus [7] = organism: Cavia porcellus; assay: Increase in heart rate with maximal inotropic response in isolated perfused guinea pig heart; type: functional; parameters: unit not given beside the values
In short: (§4)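 Langendorff-perfused isolated guinea pig heart. Compounds were given as a bolus injected into the perfusion stream, with impromidine as reference. Net increases in LV dp/dtmax, heart rate and coronary flow were expressed against impromidine = 100% in a control group (n = 6 each). Relative potency was taken from molar ED50 ratios versus impromidine = 100%.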

Cavia porcellus [8] = organism: Cavia porcellus; assay: Chronotropic effect assessed from maximal increase in delta LV (dp/dtmax) in isolated perfused guinea pig heart; type: functional; details: in the assay text read “Inotropic effect” for “Chronotropic effect”; in short: as §4
Cavia porcellus [9] = organism: Cavia porcellus; assay: Increase in coronary flow with maximal inotropic response in isolated perfused guinea pig heart; type: functional; parameters: unit not given beside the values; in short: as §4
Cavia porcellus [10] = organism: Cavia porcellus; assay: Relative potency with impromidine (100%) in isolated perfused guinea pig heart; type: functional; in short: as §4
[11] = molecular target: Histamine H2 receptor (Cavia porcellus) (UniProt P47747); assay: H2 receptor agonistic activity in isolated right atrium of guinea pig compared to histamine; type: functional, tissue-based; details: Cardiac atrium; in short: as §1
[12] = molecular target: Histamine H2 receptor (Cavia porcellus) (UniProt P47747); assay: Intrinsic activity at H2 receptor in electrically stimulated guinea pig papillary muscle; type: functional, tissue-based; in short: as §2
[13] = molecular target: Histamine H2 receptor (Cavia porcellus) (UniProt P47747); assay: Potency at H2 receptor compared to histamine from mean pD2 value in right atrium of guinea pig; type: functional, tissue-based; details: Cardiac atrium; in short: as §1
[14] = molecular target: Histamine H2 receptor (Cavia porcellus) (UniProt P47747); assay: Agonist activity at H2 receptor relative to histamine on electrically stimulated papillary muscle of guinea pig; type: functional, tissue-based; in short: as §2
[15] = molecular target: Histamine H2 receptor (Cavia porcellus) (UniProt P47747); assay: H2 receptor agonist activity relative to histamine on isolated right atrium of guinea pig; type: functional, tissue-based; details: Cardiac atrium; in short: as §1
Histamine H1 receptor [16] = molecular target: T1, Histamine H1 receptor; assay: Antagonist activity at histamine H1 receptor against histamine in isolated ileum of guinea pig; type: functional, tissue-based; details: read-out: pA2 (converted); in short: as §3
[17] = molecular target: Histamine H2 receptor (Cavia porcellus) (UniProt P47747); assay: Compound was tested for histamine H2 receptor agonistic activity of compound relative to histamine on isolated right atrium of guinea pig;NA means inactive as agonist at </=10 uM.; type: functional, tissue-based; details: Cardiac atrium; in short: as §1

Chain of Histamine H2 receptor (Cavia porcellus) (P47747 whole entry): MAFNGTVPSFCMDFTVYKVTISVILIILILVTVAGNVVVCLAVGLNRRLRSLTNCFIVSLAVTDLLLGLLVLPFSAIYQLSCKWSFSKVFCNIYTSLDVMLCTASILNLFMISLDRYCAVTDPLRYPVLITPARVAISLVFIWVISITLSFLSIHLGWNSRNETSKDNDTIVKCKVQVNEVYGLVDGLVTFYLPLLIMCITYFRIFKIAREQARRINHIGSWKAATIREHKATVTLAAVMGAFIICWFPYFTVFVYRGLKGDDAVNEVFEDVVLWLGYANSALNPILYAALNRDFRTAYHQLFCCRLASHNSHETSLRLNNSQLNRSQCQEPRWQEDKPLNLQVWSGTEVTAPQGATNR
T1 sequence (P31389 whole entry): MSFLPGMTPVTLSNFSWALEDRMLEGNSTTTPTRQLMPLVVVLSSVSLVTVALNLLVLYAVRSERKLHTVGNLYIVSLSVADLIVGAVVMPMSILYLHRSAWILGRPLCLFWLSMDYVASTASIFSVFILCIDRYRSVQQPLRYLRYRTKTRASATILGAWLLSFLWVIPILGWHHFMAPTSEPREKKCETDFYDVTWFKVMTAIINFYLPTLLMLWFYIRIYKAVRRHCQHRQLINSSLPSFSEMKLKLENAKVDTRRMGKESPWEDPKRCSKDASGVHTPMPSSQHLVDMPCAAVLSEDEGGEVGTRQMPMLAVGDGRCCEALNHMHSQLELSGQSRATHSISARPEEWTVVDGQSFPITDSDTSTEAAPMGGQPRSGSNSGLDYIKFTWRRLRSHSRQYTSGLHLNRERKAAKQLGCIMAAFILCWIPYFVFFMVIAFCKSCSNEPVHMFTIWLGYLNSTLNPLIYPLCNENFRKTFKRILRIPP

SMILES | Intrinsic activity [1] | Intrinsic activity [2] | Relative potency [3] | pD2 [4] | pD2 [5] | Kb (Histamine H1 receptor [6]) [µM] | other results
N=C(NCCCc1c[nH]cn1)NCCC(c1cccc(F)c1)c1ccccn1 (stereo not drawn) | 1 | 0.5 | 75.9 | 7.88 | 7.79 | 0.158 | –
N/C(=N\CCC(c1cccc([N+](=O)[O-])c1)c1ccccn1)NCCCc1c[nH]cn1 (stereo not drawn) | 0.9 | – | 8.1 | 6.91 | – | 1.7 | –
N=C(NCCCc1c[nH]cn1)NCCC(c1ccc(F)c(F)c1)c1ccccn1 (stereo not drawn) | – | – | – | – | – | – | Delta heart rate (Cavia porcellus [7]): 85; Delta LV (Cavia porcellus [8]): 123; Delta coronary flow (Cavia porcellus [9]): 108; Relative potency (Cavia porcellus [10]): 240; Intrinsic activity [11]: 1; Intrinsic activity [12]: 0.8; Relative potency [13]: 132; pD2 [14]: 7.9; pD2 [15]: 8.12
N=C(NCCCc1c[nH]cn1)NCCC(c1ccccn1)c1ccc(Cl)cc1Cl (stereo not drawn) | 0.9 | – | 52.5 | 7.72 | – | 0.288 | –
N=C(NCCCc1c[nH]cn1)NCCC(c1ccc(Cl)cc1)c1ccccn1 (stereo not drawn) | 1 | 0.8 | 69.2 | 7.84 | 7.39 | 0.0776 | Delta heart rate (Cavia porcellus [7]): 62; Delta LV (Cavia porcellus [8]): 91; Delta coronary flow (Cavia porcellus [9]): 103; Relative potency (Cavia porcellus [10]): 90
N=C(NCCCc1c[nH]cn1)NCCC(c1cccc(Cl)c1)c1ccccn1 (stereo not drawn) | 1 | 0.6 | 87.1 | 7.94 | 7.71 | – | Delta heart rate (Cavia porcellus [7]): 96; Delta LV (Cavia porcellus [8]): 103; Delta coronary flow (Cavia porcellus [9]): 79; Relative potency (Cavia porcellus [10]): 199
N=C(NCCCc1c[nH]cn1)NCCCC(c1ccc(F)cc1)c1ccccn1 (stereo not drawn) | 0.9 | – | 7.4 | 6.87 | – | 0.0468 | –
N/C(=N\CCC(c1ccc(O)cc1)c1ccccn1)NCCCc1c[nH]cn1 (stereo not drawn) | 1 | – | 4.3 | 6.63 | – | – | Kb (Histamine H1 receptor [16]): 0.661 µM
N=C(NCCCc1c[nH]cn1)NCCC(c1cccc(C(F)(F)F)c1)c1ccccn1 (stereo not drawn) | 1 | 0.7 | 26.9 | 7.43 | 7.44 | 0.525 | –
Cc1[nH]cnc1CSCCNC(=N)NCCCc1c[nH]cn1 [IMPROMIDINE] | – | – | – | – | – | – | Delta heart rate (Cavia porcellus [7]): 100; Delta LV (Cavia porcellus [8]): 100; Delta coronary flow (Cavia porcellus [9]): 100; Relative potency (Cavia porcellus [10]): 100
N=C(NCCCc1c[nH]cn1)NCCC(c1ccc(C(F)(F)F)cc1)c1ccccn1 (stereo not drawn) | 0.9 | 0.9 | 57.5 | 7.76 | 7.23 | 0.282 | –
N=C(NCCCc1c[nH]cn1)NCCC(c1cc(Cl)cc(Cl)c1)c1ccccn1 (stereo not drawn) | 1 | – | 23.4 | 7.37 | – | 0.0437 | –
N=C(NCCCc1c[nH]cn1)NCCC(c1ccccn1)c1ccccc1F (stereo not drawn) | 1 | – | 28.8 | 7.46 | – | 0.437 | –
N=C(NCCCc1c[nH]cn1)NCC(c1ccccc1)c1ccccn1 (stereo not drawn) | 1 | – | 2.2 | 6.35 | – | 3.31 | –
N=C(NCCCc1c[nH]cn1)NCCC(c1ccc(Cl)c(Cl)c1)c1ccccn1 (stereo not drawn) | 1 | 0.8 | 155 | 8.19 | 7.54 | 0.0794 | Delta heart rate (Cavia porcellus [7]): 62; Delta LV (Cavia porcellus [8]): 121; Delta coronary flow (Cavia porcellus [9]): 128; Relative potency (Cavia porcellus [10]): 221
N=C(NCCCc1c[nH]cn1)NCCC(c1ccncc1)c1ccc(F)cc1 (stereo not drawn) | – | – | – | – | – | 0.0372 | Intrinsic activity [11]: 1; Intrinsic activity [12]: 0.9; Relative potency [13]: 42.7; pD2 [14]: 7.28; pD2 [15]: 7.63
N=C(NCCCc1c[nH]cn1)NCCC(c1cc(F)cc(F)c1)c1ccccn1 (stereo not drawn) | 1 | 0.8 | 112 | 8.05 | 7.91 | 0.275 | Delta heart rate (Cavia porcellus [7]): 79; Delta LV (Cavia porcellus [8]): 129; Delta coronary flow (Cavia porcellus [9]): 182; Relative potency (Cavia porcellus [10]): 244
N=C(NCCCc1c[nH]cn1)NCCC(c1ccccn1)c1ccccn1 | 1 | – | 7.9 | 6.9 | – | 0.389 | –
N=C(NCCCc1c[nH]cn1)NCCSC(c1ccccc1)c1ccccn1 (stereo not drawn) | 1 | – | 4 | 6.6 | – | – | –

SMILES | Intrinsic activity [1] | Intrinsic activity [2] | Relative potency [3] | pD2 [4] | pD2 [5] | Kb (Histamine H1 receptor [6]) [µM] | other results
N=C(NCCCc1c[nH]cn1)NCCC(c1ccccc1)c1ccc(Cl)cc1 (stereo not drawn) | – | – | – | – | – | 0.0977 | Intrinsic activity [11]: 1; Intrinsic activity [12]: 0.8; Relative potency [13]: 13.2; pD2 [14]: 5.83; pD2 [15]: 7.12
NC(=NCCC(c1ccc(F)cc1)c1ccccn1)NCCCc1cnc[nH]1 (stereo not drawn) [ARPROMIDINE] | – | – | – | – | – | 0.0224 | –
N=C(NCCCc1c[nH]cn1)NCCC(Cc1ccccc1)c1ccc(F)cc1 (stereo not drawn) | 0.8 | – | 1.5 | 6.17 | – | 0.141 | –
N=C(NC/C=C(\c1ccc(F)cc1)c1ccccn1)NCCCc1c[nH]cn1 | 1 | – | 29.5 | 7.47 | – | 0.347 | –
N=C(NCCCc1c[nH]cn1)NCCC(c1ccc(F)cc1)c1ccccn1 (stereo not drawn) [ARPROMIDINE] | 1 | 0.8 | 102 | 8.01 | 7.94 | – | Delta heart rate (Cavia porcellus [7]): 57; Delta LV (Cavia porcellus [8]): 97; Delta coronary flow (Cavia porcellus [9]): 143; Relative potency (Cavia porcellus [10]): 146
N=C(NCCCc1c[nH]cn1)NCCC(c1ccccc1)c1ccc(F)cc1 (stereo not drawn) | 1 | 0.7 | 53.7 | 7.73 | 7.45 | 0.0347 | –
CN(CCC(c1ccc(F)cc1)c1ccccn1)C(=N)NCCCc1c[nH]cn1 (stereo not drawn) | 0.8 | – | 0.25 | 5.4 | – | 1.1 | –
COc1ccc(C(CC/N=C(\N)NCCCc2c[nH]cn2)c2ccccn2)cc1 (stereo not drawn) | 1 | 0.5 | 27.5 | 7.44 | 7 | 0.269 | –
N=C(NCCCc1c[nH]cn1)NCCC(c1ccccc1)c1ccc(Cl)c(Cl)c1 (stereo not drawn) | 1 | 0.6 | 28.8 | 7.46 | 6.03 | 0.195 | –
N=C(N)NCCC(c1ccc(F)cc1)c1ccccn1 (stereo not drawn) | – | – | – | – | – | 0.229 | Intrinsic activity [17]: inactive
N=C(NCCCc1c[nH]cn1)NCCC(c1ccccn1)c1ccccc1Cl (stereo not drawn) | – | – | – | – | – | 0.513 | Intrinsic activity [11]: 0.9; Relative potency [13]: 22.4; pD2 [15]: 7.35
N/C(=N\CCC(c1cccc(N)c1)c1ccccn1)NCCCc1c[nH]cn1 (stereo not drawn) | 0.9 | – | 24 | 7.38 | – | 0.851 | –
N/C(=N\CCC(O)(c1ccc(F)cc1)c1ccccn1)NCCCc1c[nH]cn1 (stereo not drawn) | 0.9 | – | 26.3 | 7.42 | – | 0.115 | –
N=C(NCCCc1c[nH]cn1)NCCC(c1ccccn1)c1cccs1 (stereo not drawn) | 1 | – | 14.5 | 7.16 | – | 0.0457 | –
N=C(NCCCc1c[nH]cn1)NCCCC(c1ccccc1)c1ccccn1 (stereo not drawn) | 1 | – | 4.1 | 6.61 | – | – | –
Cc1ccc(C(CC/N=C(\N)NCCCc2c[nH]cn2)c2ccccn2)cc1 (stereo not drawn) | 1 | 1 | 51.3 | 7.71 | 7.15 | 0.148 | Delta heart rate (Cavia porcellus [7]): 77; Delta LV (Cavia porcellus [8]): 96; Delta coronary flow (Cavia porcellus [9]): 59; Relative potency (Cavia porcellus [10]): 138
N=C(NCCCc1c[nH]cn1)NCCC(c1ccc(Br)cc1)c1ccccn1 (stereo not drawn) | 1 | 0.4 | 30.2 | 7.48 | 6.97 | 0.12 | Delta heart rate (Cavia porcellus [7]): 101; Delta LV (Cavia porcellus [8]): 93; Delta coronary flow (Cavia porcellus [9]): 155; Relative potency (Cavia porcellus [10]): 61
N=C(NCCCc1c[nH]cn1)NCCC(c1ccc(F)cc1)c1cccnc1 (stereo not drawn) | 1 | 0.8 | 123 | 8.09 | 7.91 | – | –
